Test results reported in ChEMBL document CHEMBL1147099, “In vitro and in vivo antibacterial activities of heteroaryl isothiazolones against resistant gram-positive pathogens” (Antimicrob Agents Chemother, 2007).
≈ marks a conversion by molar mass, not a printed value. Blank lines part the entries; values can stand above or below the compound they belong to.

What was measured:
[1] = system: Staphylococcus aureus; test: Effect on cellular viability of methicillin-sensitive Staphylococcus aureus ATCC 29213 by measuring the time required for recovery at 10 times MIC after 1 hr; format: functional
Outline: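 S. aureus in log phase, approximately 2–4 × 10^7 CFU/ml in CAMHB, was exposed to 10× MIC for 1 h at 35 to 37°C with shaking, then diluted 1:1,000 into prewarmed CAMHB. Viable counts were taken hourly for 4 to 8 h. PAE = T − C, the time to a 1-log10 rise, treated versus untreated. Mean of two independent experiments.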

[2] = Cmax in mouse at 50 mg/kg, sc; format: ADME, organism-based; set-up: dose 50 mg/kg, route subcutaneous; settings: in vivo
Outline: (§1)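 Fasted mice given one subcutaneous dose (20 or 50 mg/kg); blood taken from groups of three at 0.08, 0.25, 0.5, 1, 2, 4, 8, 24 h. Plasma protein-precipitated with cold acetonitrile plus internal standard, LC-MS/MS (C8, positive ESI, SRM); calibration 5–15,000 ng/ml. Noncompartmental analysis of mean concentrations; AUC to last quantifiable point by linear trapezoidal rule.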

[3] = AUC (0-24 hrs) in mouse at 50 mg/kg, sc; format: ADME, organism-based; set-up: time < 24 hr, dose 50 mg/kg, route subcutaneous; settings: plasma; outline: as §1
[4] = system: Staphylococcus aureus; test: Antibacterial activity against ethidium bromide-resistant Staphylococcus aureus BSA678 after 24 hrs by broth microdilution method; format: functional; settings: BSA678, 24 h
Outline: (§2)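 Broth microdilution per CLSI in cation-adjusted Mueller-Hinton II broth, final inoculum approximately 5 × 10^5 CFU/ml. Plates were incubated aerobically at 35 to 37°C for 24 h. MIC was the lowest concentration giving no visible growth. Reserpine, where used, was at a final concentration of 20 μg/ml.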

[5] = system: Staphylococcus aureus; test: Antibacterial activity against […] Staphylococcus aureus ATCC 29213 in presence of 20 ug/ml reserpine after 24 hrs by broth microdilution method; format: functional; settings: ATCC 29213, 24 h; outline: as §2
[6] = Tmax in mouse at 20 mg/kg, sc; format: ADME, organism-based; set-up: dose 20 mg/kg, route subcutaneous; settings: in vivo; outline: as §1
[7] = system: Staphylococcus aureus; test: Antibacterial activity against ethidium bromide-resistant Staphylococcus aureus Mu50 after 24 hrs by broth microdilution method; format: functional; settings: Mu50, 24 h; outline: as §2
[8] = Tmax in mouse at 50 mg/kg, sc; format: ADME, organism-based; set-up: dose 50 mg/kg, route subcutaneous; settings: in vivo; outline: as §1
[9] = system: Neisseria gonorrhoeae; test: Antibacterial activity against Neisseria gonorrhoeae after 24 hrs by broth microdilution method; format: functional
Outline: (§3)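 CLSI broth microdilution in cation-adjusted Mueller-Hinton II broth, final inoculum about 5 × 10^5 CFU/ml for most strains; streptococci supplemented with 2–5% lysed horse blood, H. influenzae in Haemophilus test medium. Aerobic incubation at 35–37°C for 24 h; MIC = lowest concentration with no visible growth.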

[10] = system: Staphylococcus aureus; test: microbe, parasite or virus in culture; settings: Mu50
[11] = system: Staphylococcus aureus; test: Antibacterial activity against ethidium bromide-resistant Staphylococcus aureus BSA643 after 24 hrs by broth microdilution method; format: functional; settings: BSA643, 24 h; outline: as §2
[12] = system: Staphylococcus aureus; test: Antibacterial activity against ethidium bromide-resistant Staphylococcus aureus Mu50 in presence of 20 ug/ml reserpine after 24 hrs by broth microdilution method; format: functional; settings: Mu50, 24 h; outline: as §2
[13] = Cmax in mouse at 20 mg/kg, sc; format: ADME, organism-based; set-up: dose 20 mg/kg, route subcutaneous; settings: in vivo; outline: as §1
[14] = AUC (0-24 hrs) in mouse at 20 mg/kg, sc; format: ADME, organism-based; set-up: time < 24 hr, dose 20 mg/kg, route subcutaneous; settings: plasma; outline: as §1
[15] = system: Staphylococcus aureus; test: Antibacterial activity against […] Staphylococcus aureus ATCC 29213 after 24 hrs by broth microdilution method; format: functional; settings: ATCC 29213, 24 h; outline: as §2
[16] = system: Acinetobacter baumannii; test: Antibacterial activity against Acinetobacter baumannii after 24 hrs by broth microdilution method; format: functional; outline: as §3
[17] = system: Escherichia coli; test: Antibacterial activity against Escherichia coli after 24 hrs by broth microdilution method; format: functional; outline: as §3
[18] = system: Peptostreptococcus sp.; test: Antibacterial activity against Peptostreptococcus sp. by agar dilution method; format: functional
Outline: (§4)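 Anaerobes by CLSI agar dilution on brucella agar with hemin, vitamin K and 5% laked sheep blood; inoculum from 24-h enriched blood agar colonies resuspended in brucella broth to 0.5 McFarland. Plates incubated anaerobically at 35–37°C for 48 h.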

[19] = system: Enterobacter sp.; test: Antibacterial activity against Enterobacter sp.; format: functional
Outline: (§5)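 Aerobic isolates run by CLSI broth microdilution in cation-adjusted Mueller-Hinton II broth (streptococci plus 2–5% lysed horse blood), about 5 × 10^5 CFU/ml final; 24 h at 35–37°C aerobically; MIC read as lowest concentration without visible growth.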

[20] = system: Clostridioides difficile; test: Antibacterial activity against Clostridium difficile by agar dilution method; format: functional; outline: as §4
[21] = system: Klebsiella pneumoniae; test: Antibacterial activity against Klebsiella pneumoniae; format: functional; outline: as §5
[22] = system: Cutibacterium acnes; test: Antibacterial activity against Propionibacterium acnes; format: functional; outline: as §4
[23] = system: Bacteroides fragilis; test: Antibacterial activity against Bacteroides fragilis by agar dilution method; format: functional; outline: as §4
[24] = system: Staphylococcus aureus; test: Antibacterial activity against methicillin-resistant Staphylococcus aureus after 24 hrs by broth microdilution method; format: functional; outline: as §2
[25] = system: Staphylococcus aureus; test: Antibacterial activity against methicillin-susceptible Staphylococcus aureus after 24 hrs by broth microdilution method; format: functional; outline: as §2
[26] = system: Neisseria meningitidis; test: Antibacterial activity against Neisseria meningitidis after 24 hrs by broth microdilution method; format: functional; outline: as §3
[27] = system: Pseudomonas aeruginosa; test: Antibacterial activity against Pseudomonas aeruginosa after 24 hrs by broth microdilution method; format: functional; outline: as §3

Structure (SMILES): CCN1CC(C(=O)O)C(=O)c2cc(F)c(N3CCNCC3)cc21 (configuration not stated)
Post anitbiotic effect [1]: 1.6 h

Structure (SMILES): O=C(O)c1cn(C2CC2)c2cc(N3CCNCC3)c(F)cc2c1=O [CIPROFLOXACIN]
Cmax [2]: 7720 ng/mL
AUC(0-t) at 24 h [3]: 14400 ng·h/mL
MIC [4]: > 64 µg/mL
MIC [5]: 0.25 µg/mL
Tmax [6]: 30 min
MIC [7]: 32 µg/mL (≈ 96.6 µM)
Tmax [8]: 30 min
MIC50 [9]: 0.004 µg/mL (≈ 0.0121 µM)
MIC90 [9]: 0.008 µg/mL (≈ 0.0241 µM)
MIC [10]: > 64 µg/mL
MIC [11]: 128 µg/mL (≈ 386 µM)
MIC [12]: 32 µg/mL
Cmax [13]: 3360 ng/mL
AUC(0-t) at 24 h [14]: 5950 ng·h/mL
MIC [15]: 0.25 µg/mL (≈ 0.754 µM)

Structure (SMILES): C[C@@H](O)[C@H]1C(=O)N2C(C(=O)O)=C(SCCNC=N)C[C@H]12 [IMIPENEM ANHYDROUS]
MIC50 [16]: 1 µg/mL (≈ 3.34 µM)
MIC90 [16]: > 16 µg/mL
MIC50 [17]: 0.5 µg/mL (≈ 1.67 µM)
MIC90 [17]: 0.5 µg/mL (≈ 1.67 µM)
MIC50 [18]: 0.06 µg/mL (≈ 0.2 µM)
MIC90 [18]: 0.25 µg/mL (≈ 0.835 µM)
MIC50 [19]: 1 µg/mL (≈ 3.34 µM)
MIC90 [19]: 2 µg/mL (≈ 6.68 µM)
MIC50 [20]: 4 µg/mL (≈ 13.4 µM)
MIC90 [20]: 4 µg/mL (≈ 13.4 µM)
MIC50 [21]: 0.5 µg/mL (≈ 1.67 µM)
MIC90 [21]: 1 µg/mL (≈ 3.34 µM)
MIC50 [22]: 0.06 µg/mL (≈ 0.2 µM)
MIC90 [22]: 0.06 µg/mL (≈ 0.2 µM)
MIC50 [23]: 0.25 µg/mL (≈ 0.835 µM)
MIC90 [23]: 0.25 µg/mL (≈ 0.835 µM)

MIC50 [18]: 0.25 µg/mL (≈ 0.588 µM)
MIC90 [18]: 1 µg/mL (≈ 2.35 µM)
MIC50 [20]: 2 µg/mL (≈ 4.71 µM)
MIC90 [20]: > 32 µg/mL
MIC50 [22]: 0.06 µg/mL (≈ 0.141 µM)
MIC90 [22]: 0.06 µg/mL (≈ 0.141 µM)
MIC50 [23]: 1 µg/mL (≈ 2.35 µM)
MIC90 [23]: 4 µg/mL (≈ 9.41 µM)
Structure (SMILES): CCC[C@@H]1C[C@@H](C(=O)N[C@@H]([C@H]2O[C@H](SC)[C@H](O)[C@@H](O)[C@H]2O)[C@H](C)Cl)N(C)C1 [CLINDAMYCIN]

Structure (SMILES): Cc1onc(-c2ccccc2)c1C(=O)N[C@@H]1C(=O)N2[C@@H]1SC(C)(C)[C@@H]2C(=O)O [OXACILLIN]
MIC50 [24]: > 16 µg/mL
MIC90 [24]: > 16 µg/mL
MIC50 [25]: 0.5 µg/mL (≈ 1.25 µM)
MIC90 [25]: 0.5 µg/mL (≈ 1.25 µM)

MIC50 [9]: 0.25 µg/mL (≈ 0.563 µM)
MIC90 [9]: 1 µg/mL (≈ 2.25 µM)
Structure (SMILES): CN(C)[C@@H]1C(O)=C(C(N)=O)C(=O)[C@@]2(O)C(O)=C3C(=O)c4c(O)cccc4[C@@](C)(O)[C@H]3C[C@@H]12 [TETRACYCLINE]

MIC50 [26]: 0.12 µg/mL (≈ 0.262 µM)
MIC90 [26]: 0.12 µg/mL (≈ 0.262 µM)
Structure (SMILES): CN(C)c1ccc(O)c2c1C[C@H]1C[C@H]3[C@H](N(C)C)C(O)=C(C(N)=O)C(=O)[C@@]3(O)C(O)=C1C2=O [MINOCYCLINE]

Structure (SMILES): CO/N=C1\CN(c2nc3c(cc2F)c(=O)c(C(=O)O)cn3C2CC2)CC1CN (configuration not stated) [GEMIFLOXACIN]
MIC [4]: 64 µg/mL (≈ 164 µM)
MIC [7]: 4 µg/mL (≈ 10.3 µM)
MIC [11]: 32 µg/mL (≈ 82.2 µM)
MIC [15]: 0.03 µg/mL (≈ 0.077 µM)

Structure (SMILES): CC(C)(O/N=C(\C(=O)N[C@@H]1C(=O)N2C(C(=O)[O-])=C(C[n+]3ccccc3)CS[C@H]12)c1csc(N)n1)C(=O)O [CEFTAZIDIME]
MIC50 [16]: 4 µg/mL (≈ 7.32 µM)
MIC90 [16]: > 32 µg/mL
MIC50 [17]: 0.25 µg/mL (≈ 0.457 µM)
MIC90 [17]: 0.5 µg/mL (≈ 0.915 µM)
MIC50 [27]: 2 µg/mL (≈ 3.66 µM)
MIC90 [27]: 32 µg/mL (≈ 58.5 µM)
MIC50 [19]: 0.5 µg/mL (≈ 0.915 µM)
MIC90 [19]: > 32 µg/mL
MIC50 [21]: 32 µg/mL (≈ 58.5 µM)
MIC90 [21]: > 32 µg/mL
